Experimental findings from ChEMBL document CHEMBL4038269, “Design, synthesis and evaluation of novel feruloyl-donepezil hybrids as potential multitarget drugs for the treatment of Alzheimer's disease” (Eur J Med Chem, 2017) are described below.

Data set [1] relates to SH-SY5Y. The experiment in a line: Neuroprotective activity in human SH-SY5Y cells assessed as reduction in amyloid beta (1 to 42)-induced exocytosis at 20 uM after 4 hrs by MTT dye based microscopic method. The data set is classed as functional, cell-based. An outline of the steps:
(§1)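 SH-SY5Y cells seeded at 3 x 10^4 cells/well, grown 24 h. Treated with compound (20 µM) plus Aβ1-42 oligomers (10 µM) for 4 h at 37 °C. Oligomers were prepared from HFIP-treated, DMSO-dissolved peptide and checked by TEM. MTT (5 mg/mL in PBS) added for 2 h. Cells inspected by light microscopy for needle-like exocytosed formazan crystals.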

Data set [2] relates to SH-SY5Y. The experiment in a line: Antioxidant activity in human SH-SY5Y cells assessed as reduction in H2O2-induced reactive oxygen species formation measured after 24 hrs by DCFH-DA probe based fluorescence assay. The data set is classed as functional, cell-based.
Data set [3] can be described thus: Cytotoxicity against human SH-SY5Y cells assessed as reduction in cell viability at 40 uM after 24 hrs by MTT assay relative to control. Type of data set: cell-based. To be noted: read-out: INH. An outline of the steps:
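SH-SY5Y cells seeded at 2 x 10^4 cells/well, grown 24 h, then exposed to compound 1.25–40 µM for 24 h at 37 °C. MTT (5 mg/mL in PBS) added for 2 h and formazan dissolved in isopropanol. Read at 570 nm, reference 690 nm. Viability loss reported as percent at the top concentration, 40 µM.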
For orientation: Tetrazolium assays rely on reduction of a dye to a coloured formazan, in cell work by metabolically active cells.

The subject of data set [4] is Mus musculus. Put plainly: Antiinflammatory activity in formalin-induced nociception Swiss mouse model assessed as reduction in time spent licking formalin injected hind paw during inflammatory phase at 100 umol/kg, po pretreated for 1 hr followed by formalin challenge measured after 20 to 30 mins. Type of data set: functional, organism-based. The gist of the method: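 Male Swiss mice (22-28 g), n=8 per group, given oral vehicle (saline + DMSO 2%) or 100 µmol/kg 1 h before formalin (5% in 0.9% saline, 20 µl) into the right hind paw sub-plantar region. Morphine 39 µmol/kg i.p. was given 30 min before. Paw-licking time recorded at 0–5 min (neurogenic phase) and 20–30 min (inflammatory phase).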

In data set [5] the test system is SH-SY5Y. Put plainly: Neuroprotective activity in human SH-SY5Y cells assessed as reduction in amyloid beta (1 to 42)-induced early vacuole formation at 20 uM after 4 hrs by MTT dye based microscopic method. The data set is classed as functional, cell-based. An outline of the steps: as §1
The subject of data set [6] is Mus musculus. Put plainly: Antinociceptive activity in carrageenan-induced Swiss mouse model of mechanical hyperalgesia at 100 umol/kg, po pretreated for 1 hr followed by carrageenan challenge measured at 3 hrs post dose by Von Frey filament assay. The data set is classed as functional, organism-based. An outline of the steps:
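Male Swiss mice (n=8) dosed orally with 100 µmol/kg or vehicle 1 h before intraplantar carrageenan (100 µg/paw). Mechanical threshold measured by up-and-down Von Frey method after 60 min acclimation on a wire screen. Started at 0.4 g filament, ≥6 trials at 10 s intervals, about 4 s per application. Reported as mean threshold in grams ± SEM.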

Data set [7] is described as follows: Metal chelating activity assessed as compound-Fe3+ complex formation at 75 uM after 30 mins by UV-Vis spectrophotometric method. Type of data set: functional. An outline of the steps: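 UV-Vis spectra in ethanol of compound at 75 µM alone or after 30 min incubation with CuSO4, FeSO4, FeCl3 or ZnCl2 (150 µM). Absorption maxima recorded.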

Activity calls are given as the source filed them.

One may read the IC50 as the point on the concentration scale where inhibition reaches its midpoint. On to `COc1cc(/C=C/C(=O)OCC2CCN(Cc3ccccc3)CC2)ccc1O`, for which the result in data set [1], in data set [5] and in data set [7] was inactive. Further, the Activity entry in data set [2] was “Dose-dependent effect”. Moreover, the IC50 in data set [2] (Homo sapiens, SH-SY5Y, 24 h, read-out: IC50) was determined as 16.9 µM. Moreover, the cytotoxicity at 24 h, 40 µM in data set [3] was determined as 6%. Further, the outcome in data set [4] and in data set [6] was Active.
